“Also recorded” adds a separate entry of the source. Where two headings read alike, the source gives them in different places.

The target in assay [1] is T1, meprin β (Homo sapiens, UniProt Q16820).
T1 sequence (Q16820 62-614 limits assumed): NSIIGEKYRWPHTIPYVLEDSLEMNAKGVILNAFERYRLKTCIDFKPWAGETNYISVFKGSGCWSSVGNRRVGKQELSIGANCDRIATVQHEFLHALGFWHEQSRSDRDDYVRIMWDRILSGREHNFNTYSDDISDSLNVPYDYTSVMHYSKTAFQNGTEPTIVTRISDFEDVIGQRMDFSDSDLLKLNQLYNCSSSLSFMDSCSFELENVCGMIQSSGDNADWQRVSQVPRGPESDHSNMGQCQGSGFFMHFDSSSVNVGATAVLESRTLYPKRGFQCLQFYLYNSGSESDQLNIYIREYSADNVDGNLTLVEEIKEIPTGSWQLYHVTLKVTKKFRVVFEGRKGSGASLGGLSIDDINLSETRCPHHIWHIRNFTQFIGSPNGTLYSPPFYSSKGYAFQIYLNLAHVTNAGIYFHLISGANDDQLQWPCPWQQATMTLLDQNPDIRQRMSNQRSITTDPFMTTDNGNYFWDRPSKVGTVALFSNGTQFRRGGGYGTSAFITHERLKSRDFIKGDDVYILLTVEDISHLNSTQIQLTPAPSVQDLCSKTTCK
Kind of assay: Meprin β LOPAC pilot screen. It counts as biochemical. As to conditions: 18 μM; for meprin β LOPAC pilot screen outcome: hit cutoff 25% inhibition.

The target in assay [2] is T2, meprin α (Homo sapiens, UniProt Q16819).
T2 sequence (Q16819 66-653 limits assumed): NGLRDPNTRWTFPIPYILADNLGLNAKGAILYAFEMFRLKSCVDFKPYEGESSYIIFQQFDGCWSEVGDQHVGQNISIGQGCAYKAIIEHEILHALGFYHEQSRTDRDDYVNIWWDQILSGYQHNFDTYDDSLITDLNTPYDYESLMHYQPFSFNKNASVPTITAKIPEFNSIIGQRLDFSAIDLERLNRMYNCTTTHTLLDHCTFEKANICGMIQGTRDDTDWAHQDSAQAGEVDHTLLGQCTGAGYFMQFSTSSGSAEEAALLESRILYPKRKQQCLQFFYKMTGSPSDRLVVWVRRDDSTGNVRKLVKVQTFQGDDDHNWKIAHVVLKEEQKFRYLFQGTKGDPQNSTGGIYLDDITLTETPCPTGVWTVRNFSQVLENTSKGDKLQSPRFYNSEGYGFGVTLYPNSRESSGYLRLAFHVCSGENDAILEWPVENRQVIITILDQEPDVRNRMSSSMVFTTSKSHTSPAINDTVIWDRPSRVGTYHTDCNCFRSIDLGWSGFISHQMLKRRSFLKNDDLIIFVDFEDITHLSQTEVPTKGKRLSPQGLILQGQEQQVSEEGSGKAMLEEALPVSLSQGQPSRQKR
Kind of assay: Meprin α LOPAC pilot screen. It counts as biochemical. The note with it: 18 μM, hit cutoff 25% inhibition. The method in brief: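 Single-point FRET screen of 1,280 library compounds at 18 μM nominal final concentration, on four plates. Trypsin-activated recombinant human meprin α (2x solution 2.6 nM, Hepes/Brij-35 pH 7.5) was pre-incubated 30 min at RT with test compound added by pin tool. 2x (MCA)-YVADAPK-(K-ε-DNP) at 20 μM was then added for 1 h at RT. Read at ex 324/em 393 nm.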

In assay [3] the target is T2, meprin α. Nature of the assay: Meprin α HTS FRET assay, dose response. Type of assay: biochemical. The method in brief: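 Recombinant human Strep-tagged meprin α was expressed in baculovirus-infected BTI-TN-5B1-4 cells, trypsin-activated, then freed of trypsin. It was used as a 2x solution at 2.6 nM in 50 mM Hepes, 0.01% Brij-35, pH 7.5. Test compound was pre-incubated 30 min at RT, then 2x (MCA)-YVADAPK-(K-ε-DNP) at 20 μM was added for 1 h at RT. Read at ex 324/em 393 nm. 3-fold dilutions in quadruplicate; 4-parameter fit; 0.1% or 1.0% DMSO.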

For the next assay, the target named is T3, MMP-2 (Homo sapiens, UniProt P08253).
T3 sequence (P08253 110-660): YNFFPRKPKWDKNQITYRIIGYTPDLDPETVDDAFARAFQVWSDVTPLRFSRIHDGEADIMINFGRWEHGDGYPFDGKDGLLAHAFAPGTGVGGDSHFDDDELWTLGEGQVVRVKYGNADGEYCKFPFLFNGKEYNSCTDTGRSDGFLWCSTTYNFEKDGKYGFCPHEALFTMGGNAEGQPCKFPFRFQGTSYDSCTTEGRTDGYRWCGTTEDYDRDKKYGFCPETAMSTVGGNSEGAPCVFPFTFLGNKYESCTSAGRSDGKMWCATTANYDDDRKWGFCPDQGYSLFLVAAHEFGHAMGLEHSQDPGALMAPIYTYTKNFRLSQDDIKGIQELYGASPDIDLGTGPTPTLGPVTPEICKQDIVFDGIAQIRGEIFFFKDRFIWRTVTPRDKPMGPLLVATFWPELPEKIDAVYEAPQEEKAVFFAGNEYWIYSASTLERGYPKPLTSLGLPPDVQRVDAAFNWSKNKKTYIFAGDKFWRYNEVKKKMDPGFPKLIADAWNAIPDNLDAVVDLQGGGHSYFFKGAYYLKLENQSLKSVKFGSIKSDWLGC
Nature of the assay: Selectivity testing against zinc metalloproteases: MMP-2. Type of assay: biochemical. As to conditions: read-out: IC50 MMP-2; n = 3 Mean ± SD.

Assay [4] concerns the target T1, meprin β. Nature of the assay: Meprin β inhibition kinetics / enzyme kinetics. Type of assay: biochemical. Put shortly:
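Trypsin-activated meprin β at 1 nM was run with (MCA)-EDEDED-(K-ε-DNP) 0.5–25 μM plus varying inhibitor concentrations in 50 mM Hepes, 0.01% Brij-35, pH 7.5, at 25 °C. Fluorescence was read at ex 324/em 393 nm. Rates came from the linear portion of the progress curves. Ki and Ki′ came from nonlinear regression with a mixed-inhibition model. Mechanism came from the alpha parameter and was checked with Lineweaver-Burk plots.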

The target of another assay is MMP-14 (Homo sapiens, UniProt P50281). Nature of the assay: Selectivity testing against zinc metalloproteases: MMP-14. Type of assay: biochemical. The note with it: read-out: IC50 MMP-14; n = 3 Mean ± SD.
A further assay addresses MMP-8 (Homo sapiens, UniProt P22894). Nature of the assay: Selectivity testing against zinc metalloproteases: MMP-8. Type of assay: biochemical. The note with it: read-out: IC50 MMP-8; n = 3 Mean ± SD.
Assay [5] addresses T1, meprin β. Nature of the assay: Meprin β HTS FRET assay, dose response. Type of assay: biochemical. Put shortly:
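Trypsin-activated meprin β (trypsin removed on immobilized ovomucoid) in 50 mM Hepes, 0.01% Brij-35, pH 7.5, added as 2x (0.15 nM) solution. Pin-transferred inhibitor was preincubated 30 min at RT. 2x (20 μM) (MCA)-EDEDED-(K-ε-DNP) was then added, run 1 h at RT, and read at ex 324/em 393 nm. A 3-fold dilution series was run in quadruplicate, and % inhibition was fitted with a 4-parameter equation. DMSO final was 0.1% or 1.0%.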

A further assay concerns the target T4, ADAM10 (Homo sapiens, UniProt O14672).
T4 sequence (O14672 214-748): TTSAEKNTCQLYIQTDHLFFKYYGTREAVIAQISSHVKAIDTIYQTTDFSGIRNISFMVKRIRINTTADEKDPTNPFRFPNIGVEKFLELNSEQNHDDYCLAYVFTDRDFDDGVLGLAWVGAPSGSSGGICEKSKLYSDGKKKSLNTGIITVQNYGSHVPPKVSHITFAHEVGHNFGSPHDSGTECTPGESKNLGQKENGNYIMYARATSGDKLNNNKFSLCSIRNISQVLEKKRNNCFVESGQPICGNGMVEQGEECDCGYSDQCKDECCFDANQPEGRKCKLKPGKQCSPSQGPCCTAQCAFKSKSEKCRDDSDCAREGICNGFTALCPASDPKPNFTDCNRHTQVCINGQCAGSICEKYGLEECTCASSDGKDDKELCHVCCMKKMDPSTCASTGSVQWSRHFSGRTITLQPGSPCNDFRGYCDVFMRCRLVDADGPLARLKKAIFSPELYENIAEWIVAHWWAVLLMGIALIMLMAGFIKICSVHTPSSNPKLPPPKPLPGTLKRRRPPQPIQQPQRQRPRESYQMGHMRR
Nature of the assay: Selectivity testing against zinc metalloproteases: ADAM10. The note with it: read-out: IC50 ADAM10; n = 3 Mean ± SD. Type of assay: biochemical.

A further assay addresses MMP-13 (Homo sapiens, UniProt P45452). Kind of assay: Selectivity testing against zinc metalloproteases: MMP-13. It counts as biochemical. The note with it: read-out: IC50 MMP-13; n = 3 Mean ± SD.
The target of the next assay is ADAM17 (Homo sapiens, UniProt P78536). Nature of the assay: Selectivity testing against zinc metalloproteases: ADAM17. Type of assay: biochemical. As to conditions: read-out: IC50 ADAM17; n = 3 Mean ± SD.
Sequence of ADAM17 (P78536 215-824, species assumed): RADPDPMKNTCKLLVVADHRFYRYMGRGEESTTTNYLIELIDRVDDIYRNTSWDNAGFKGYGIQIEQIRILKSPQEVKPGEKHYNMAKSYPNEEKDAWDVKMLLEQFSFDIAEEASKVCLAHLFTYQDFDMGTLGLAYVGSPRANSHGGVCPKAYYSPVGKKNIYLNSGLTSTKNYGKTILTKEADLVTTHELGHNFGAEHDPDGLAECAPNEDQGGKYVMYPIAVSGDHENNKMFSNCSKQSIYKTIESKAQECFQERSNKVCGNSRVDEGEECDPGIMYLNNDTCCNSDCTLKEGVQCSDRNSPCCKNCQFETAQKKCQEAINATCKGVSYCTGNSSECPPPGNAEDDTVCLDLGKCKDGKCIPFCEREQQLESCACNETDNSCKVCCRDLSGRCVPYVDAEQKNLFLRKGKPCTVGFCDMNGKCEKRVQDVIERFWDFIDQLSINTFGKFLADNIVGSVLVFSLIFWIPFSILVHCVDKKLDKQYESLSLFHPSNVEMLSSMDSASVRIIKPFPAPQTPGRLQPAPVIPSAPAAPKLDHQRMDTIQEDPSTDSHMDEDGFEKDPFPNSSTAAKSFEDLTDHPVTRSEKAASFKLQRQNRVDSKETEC
In another assay the target is MMP-9 (Homo sapiens, UniProt P14780). Nature of the assay: Selectivity testing against zinc metalloproteases: MMP-9. It counts as biochemical. The note with it: read-out: IC50 MMP-9; n = 3 Mean ± SD.
Sequence of MMP-9 (P14780 94-707, species assumed): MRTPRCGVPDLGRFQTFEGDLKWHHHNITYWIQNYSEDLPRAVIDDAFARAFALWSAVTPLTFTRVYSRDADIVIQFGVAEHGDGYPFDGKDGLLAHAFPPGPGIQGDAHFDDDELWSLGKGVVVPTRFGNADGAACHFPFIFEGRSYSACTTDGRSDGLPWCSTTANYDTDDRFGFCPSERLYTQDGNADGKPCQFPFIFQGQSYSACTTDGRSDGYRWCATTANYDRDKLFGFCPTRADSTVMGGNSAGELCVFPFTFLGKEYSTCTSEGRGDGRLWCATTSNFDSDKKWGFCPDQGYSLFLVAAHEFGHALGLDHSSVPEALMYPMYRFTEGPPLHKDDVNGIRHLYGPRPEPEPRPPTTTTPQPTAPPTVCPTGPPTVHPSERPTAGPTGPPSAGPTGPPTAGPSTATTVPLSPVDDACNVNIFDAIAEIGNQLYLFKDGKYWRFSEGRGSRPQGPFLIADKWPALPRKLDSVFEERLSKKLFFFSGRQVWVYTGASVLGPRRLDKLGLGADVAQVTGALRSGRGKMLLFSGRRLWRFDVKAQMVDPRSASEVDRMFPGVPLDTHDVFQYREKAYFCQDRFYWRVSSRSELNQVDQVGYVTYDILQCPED
Assay [6] concerns the target meprin β. As to conditions: read-out: Ki meprin β; cited from earlier work.
Assay [7] has as its system meprin α. The note with it: cited from earlier work.

Sequence of MMP-8 (P22894 101-467, species assumed): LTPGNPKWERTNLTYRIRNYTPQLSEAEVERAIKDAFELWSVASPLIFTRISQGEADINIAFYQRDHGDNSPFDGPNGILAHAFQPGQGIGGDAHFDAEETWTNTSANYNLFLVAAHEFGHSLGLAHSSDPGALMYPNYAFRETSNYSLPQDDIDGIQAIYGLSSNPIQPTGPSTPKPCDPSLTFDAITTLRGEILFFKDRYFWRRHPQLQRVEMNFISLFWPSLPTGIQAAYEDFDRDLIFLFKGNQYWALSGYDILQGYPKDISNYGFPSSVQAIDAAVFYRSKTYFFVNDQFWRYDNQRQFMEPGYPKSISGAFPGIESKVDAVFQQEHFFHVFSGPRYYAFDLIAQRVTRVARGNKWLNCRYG

On to `O.c1cnc2c(c1)ccc1cccnc12` [1,10-phenanthroline monohydrate], for which the “meprin β LOPAC pilot screen outcome” value at meprin β [1] was “inactive”. Besides, the “meprin α LOPAC pilot screen outcome” value at meprin α [2] was “inactive”.

Take `c1ccc(-c2ccccn2)nc1` [2,2′-bipyridyl]: the “meprin β LOPAC pilot screen outcome” value at meprin β [1] was “inactive”. Also, the “meprin α LOPAC pilot screen outcome” value on meprin α [2] is “inactive”.

In the case of `CC(=O)c1ccc(S(=O)(=O)NC(=O)NC2CCCCC2)cc1` [Acetohexamide], at meprin α [2], the “meprin α LOPAC pilot screen outcome” value is on record as “selective hits”.

`N.N.O=C([O-])C1(C(=O)[O-])CCC1.[Pt+2]` [Carboplatin, carboplatin]: on meprin β [1], the “% inhibition meprin β in pilot screen” value is “negative inhibition values” and the “meprin β LOPAC pilot screen outcome” value is listed as “selective hits”.

Regarding `CCN(CC)CCNC(=O)c1ccc(NC(C)=O)cc1.Cl` [N-Acetylprocainamide hydrochloride], the “meprin α LOPAC pilot screen outcome” value on meprin α [2] was “selective hits”.

The IC50 is the point on the concentration scale where inhibition reaches its midpoint. What is called Ki is a measure of affinity in units of concentration, obtained from inhibition or displacement. On to `Cc1nc(N=Nc2cc(S(=O)(=O)[O-])c3cc([N+](=O)[O-])cc(S(=O)(=O)[O-])c3c2)c(COP(=O)([O-])[O-])c(C=O)c1O.[Na+].[Na+].[Na+].[Na+]` [PPNDS, Pyridoxal-5′-phosphate-6-(2′-naphthylazo-6′-nitro-4′,8′-disulfonate) tetrasodium], for which the IC50 on meprin α [3] (read-out: IC50 Meprin α, selectivity testing, n = 3 Mean ± SD) was found to be 67 ± 4.5 µM; at MMP-2 it was 31 ± 2 µM; at MMP-14, 73 ± 7 µM; at MMP-8, 1 ± 0.1 µM; at meprin β [5] (read-out: IC50 Meprin β, selectivity testing, n = 3 Mean ± SD) it was 0.08 ± 0.005 µM; at ADAM10, 19 ± 1.1 µM. The IC50 at MMP-13 was determined as 69 ± 4.3 µM; at ADAM17 it was 91 ± 7.1 µM; on MMP-9 it was 40 ± 2.5 µM. Further, the “Ki lower than IC50, fold” value at meprin β [4] (meprin β Ki versus HTS IC50) worked out at 10 fold. Besides, the “α = Ki/Ki′” value at meprin β [4] (mixed-model inhibition, non-linear regression) is 36 ± 27. Moreover, the “mechanism of inhibition of meprin β” value on meprin β [4] (non-linear regression and Lineweaver-Burke plots) is “pure competitive inhibition modality; also recorded: pure competitive inhibition mechanism”. The Ki at meprin β [4] (read-out: Ki meprin β, substrate (MCA)-EDEDED-(K-ε-DNP), mixed inhibition model) stood at 0.008 ± 0.0024 µM. The “meprin β LOPAC pilot screen outcome” value on meprin β [1] is “selective hits”. For the same molecule, the “potency differential meprin β versus meprin α” value at meprin β [5] (ratio of IC50 values) is roughly 1000 fold. For the same molecule, the “selectivity ratio meprin β versus MMP-8” value on meprin β [5] (ratio of IC50 values) is recorded as “approximately 12 fold”.

For the molecule `CCCCC[C@H](CC(=O)NO)C(=O)N[C@H](C(=O)N1CCC[C@H]1CO)C(C)C` [actinonin], the half-maximal inhibitory concentration (IC50) at meprin α [3] (IC50 meprin α, 0.1% DMSO) was 0.0015 ± 7e-05 µM; against meprin α [3] (IC50 meprin α, 1.0% DMSO) it was 0.0025 ± 0.0001 µM; against meprin β [5] (IC50 meprin β, 0.1% DMSO), 5.2 ± 0.1 µM; against meprin β [5] (IC50 meprin β, 1.0% DMSO), 4.5 ± 0.1 µM. Further, the Ki at meprin β [6] is 2 µM; at meprin α [7] (read-out: Ki meprin α), 0.02 µM. For the same molecule, the “meprin α LOPAC pilot screen outcome” value was “meprin α selective” on meprin α [2] and “selective hits” at meprin α [2] (listed as Actinonin). In addition, the “fold more potent inhibition of meprin α than meprin β” value in the assay on meprin α [7] (ratio of Ki values) is given as 100 fold.

As for `CNC(=O)[C@H](Cc1ccccc1)NC(=O)[C@H](CC(C)C)[C@H](CSc1cccs1)C(=O)NO` [batimastat], the Ki on meprin β [6] was 18 ± 2.2 µM.

For `O=C(O)[C@@H]1C[C@H](C(=O)O)N1` [cis-Azetidine-2,4-dicarboxylic acid], the “meprin α LOPAC pilot screen outcome” value at meprin α [2] was “selective hits”.

Turning to `O=P(O)(O)C(Cl)(Cl)P(=O)(O)O` [clodronic acid], the “meprin β LOPAC pilot screen outcome” value at meprin β [1] is “inactive”. Also, at meprin α [2], the “meprin α LOPAC pilot screen outcome” value was “inactive”.

In the case of `CC(C)C[C@H](NC(=O)[C@H](O)[C@H](N)Cc1ccccc1)C(=O)O.Cl` [epibestatin HCl], the “meprin β LOPAC pilot screen outcome” value at meprin β [1] is “inactive”. At meprin α [2], the “meprin α LOPAC pilot screen outcome” value was “inactive”.

As to `CNC(=O)[C@H](Cc1c[nH]c2ccccc12)NC(=O)[C@@H](CC(=O)NO)CC(C)C` [galardin], the Ki on meprin β [6] was 8.9 ± 0.71 µM.

The values are drawn from publication PMC4339026 (Biopolymers, 2014).
